According to article PMC10450354 (Bioactive Materials, 2023):

What was measured:
[1] = system: BMSCs; assay: Transwell migration of BMSCs in coculture; format: cell-based, mouse
Summary of the method: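 BMSCs were obtained from 4-week-old SPF C57BL/6J mouse bone marrow, red-cell-lysed at 4 °C for 10 min, and cultured at 37 °C and 5% CO2. They were then cocultured with macrophages given no treatment, IL-4, or IL-4 plus test nanofibers. BMSC migration was assessed at 0, 24 and 48 h and expressed as percentage of migrating cells; mean ± SD, n = 3.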

[2] = system: BMDMs; assay: Flow cytometry of M2 markers in BMDMs incubated with IL-4 and UPNs; format: cell-based, mouse; settings: for effect of inhibitor on UPN-induced CD206 expression: flow cytometry, IL-4 and UPN induced macrophages
Summary of the method: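 Bone marrow cells from C57BL/6J mice were red-cell-lysed and grown as BMDMs at 37 °C and 5% CO2 in M-CSF medium (40 ng/ml). Medium was replenished on days 2 and 3 and renewed on day 5. Groups were untreated, IL-4, test nanofibers, and IL-4 plus test nanofibers. STAT6-IN-1 (p-STAT6 inhibitor) was applied with IL-4 plus nanofibers. CD163 and CD206 were quantified by flow cytometry; mean ± SD, n = 3.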

[3] = system: p-STAT6; assay: p-STAT6 immunofluorescence in M2-type macrophages; format: cell-based, mouse; settings: 24 h; semiquantitative; Ctrl group 1.7%; Fig. 4E
[4] = system: macrophages; assay: Microscopic observation of macrophage state with UP and UPN; format: cell-based, mouse; settings: 800 μg/ml, 0, 48 and 72 h; Figure S7 A-C
Summary of the method: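 Peptide and nanofiber preparations pre-incubated 6 h. Cells then cultured with them for 0, 48 and 72 h. Cell activity state checked by light microscopy alongside a CCK-8 proliferation read (100 μl per 2 ml medium, 2 h, absorbance 450 nm).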

[5] = system: bone defects in mice; assay: Gene transcript sequencing of bone defects in mice treated with UPs; format: in vivo, mouse; settings: mice treated with UPs for 14 days (tail vein injection); Fig. 3A
[6] = system: macrophages; assay: TEM of macrophage mitochondria; format: cell-based, mouse; settings: Ctrl group nearly 20%, Fig. 2J
Summary of the method: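 Macrophages derived from mouse bone marrow in M-CSF medium (40 ng/ml), refreshed on days 2, 3 and 5, then induced with peptide or nanofibers. Imaged by transmission electron microscopy. Expanded mitochondria scored as a fraction of total mitochondria. Mean ± SD, n = 3.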

IL-4: interleukin-4, used to induce M2-type macrophages
percentage of migrating cells at 24 h ([1]; 24 h, control group nearly 2%, Fig. 5I): 7.2% | number of migrating cells at 48 h ([1]; 48 h, control group 4.8%, Fig. 5J): 13.7% | expression of CD163 ([2]; BMDMs, flow cytometry quantification, n = 3, Ctrl nearly 17.2%, Fig. 3L): 50.3% | expression of CD206 ([2]; BMDMs, flow cytometry quantification, n = 3, Ctrl nearly 18.1%, Fig. 3M): 40.9% | p-STAT6 fluorescence intensity [3]: 7.8%

O=C(Nc1ccccc1)c1cc([N+](=O)[O-])ccc1Cl [GW9662]
effect of inhibitor on UPN-induced CD206 expression [2]: inhibited UPN-induced expression of the M2 type macrophage marker CD206

C/C(=C\C(=O)N[C@H](C(=O)N1CCC[C@H]1C(=O)N(c1ccccc1)c1ccc(I)cc1)C(C)(C)C)c1ccc(OP(=O)(O)O)cc1 [STAT6-IN-1]
effect of inhibitor on UPN-induced CD206 expression [2]: inhibited UPN-induced expression of the M2-type macrophage marker CD206

Ser-Glu-Ser-Ser-Glu [UP]
active status of macrophages under the microscope [4]: not significantly toxic | expression of Arg1 and CD163 in bone defects [5]: marked increase in the expression of Arg1 and CD163 | percentage of swollen mitochondria [6]: 38%
